Source: paper PMC6803818 (Future Medicinal Chemistry, 2019)
“Also recorded” adds a separate entry of the source. Like-named read-outs stand apart in the source and are kept apart here.

Tests used:
[1] = system: NUGC-3 (Y220C) and NUGC-4 (wild-type p53); assay: Cell viability of gastric cancer cell lines, 72 h; type: cell-based, human; details: NUGC-3 (Y220C) versus NUGC-4 (wild-type p53)
[2] = target: p53 wild type (Homo sapiens, UniProt P04637); assay: DSF with wild type p53 DBD; type: binding; details: same conditions as in Table 1 (250 μM)
Outline: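 Thermal shift of the p53 DNA-binding domain (8 μM) with 10× SYPRO Orange in 25 mM KPi (pH 7.2), 150 mM NaCl, 1 mM TCEP, at 5% (v/v) final DMSO. Test compound was present at 250 μM. ΔTm = Tm (protein + ligand) − Tm (protein alone).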

[3] = target: p53 Y220C DBD (94-312) (Homo sapiens, UniProt P04637, M133L/N239Y/N268D/V203A/Y220C); assay: Light scattering assay, aggregation kinetics at 37°C; type: biochemical; details: for slowing of initial rate of Y220C aggregation relative to PK9318: 15 μM compound
[4] = Cell viability, 72 h incubation, isogenic knockout; type: cell-based, human; details: human
Outline: (§1)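 HUH-7 (Y220C) cells and an isogenic CRISPR/Cas9 p53 knockout clone (HUH7-F1: codon-124 frameshift on one allele, deletion of residues 125–223 on the other) were exposed to 0.6–15 μM test compound for 72 h. Viability was read in quadruplicate and normalized to blank (=1) and no-cell (=0) controls. Data are mean ± SEM of triplicates, with a paired t-test comparing parental and knockout lines.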

[5] = target: stabilized p53-Y220C DBD (Homo sapiens, UniProt P04637, M133L/N239Y/N268D/V203A/Y220C); assay: Differential scanning fluorimetry; type: binding; details: compound concentration 250 μM, 8-μM protein
Outline: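 Thermal shift by DSF used 8 μM stabilized human p53 DBD (residues 94–312, M133L/V203A/N239Y/N268D plus Y220C) with 10× SYPRO Orange. Buffer was 25 mM KPi pH 7.2, 150 mM NaCl, 1 mM TCEP, with 5% (v/v) DMSO final. Test compound was at 250 μM. ΔTm = Tm(mutant + ligand) − Tm(mutant), averaged over replicate runs.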

[6] = system: HUH-7 cells (homozygous p53-Y220C); assay: Cell viability, 72 h incubation; type: cell-based, human; details: for p53-Y220C-dependent cell viability reduction: HUH-7 versus HUH-7 p53 KO
Outline: as §1

[7] = system: cancer cell lines with homozygous Y220C mutation; details: cited from earlier work
[8] = target: p53-Y220C DBD (Homo sapiens, UniProt P04637, M133L/N239Y/N268D/V203A/Y220C); assay: Isothermal titration calorimetry; type: binding
[9] = system: HUH-7 p53 KO cells (HUH7-F1); assay: Cell viability, 72 h incubation, isogenic knockout; type: cell-based, human; details: 0.6 to 15 μM, 72 h, HUH-7 p53 KO
Outline: as §1

[10] = read-out: ITC KD, ¶ single measurement with ITC fit error, # mean of at least three independent measurements with SEM

CCn1c2ccc(CNC)cc2c2ccc(-c3cscn3)cc21 [PK9323]
preferential viability reduction in p53-Y220C cells [1]: preferential viability reduction in p53-Y220C cells
stabilization of the wild type in DSF [2]: neither the starting scaffold PK083 nor the second-generation carbazole PK9323 did show any stabilization of the wild type

CCn1c2ccc(CNC)cc2c2ccc(-c3cccs3)cc21 [PK9318]
preferential viability reduction in p53-Y220C cells [1]: preferential viability reduction in p53-Y220C cells
lowering of initial aggregation rate versus no compound ([3]; 30 μM compound, 1:10 protein–ligand ratio): approximately sixfold lower initial aggregation rate
viability at 72 h, 7.5 µM [4]: 88%
viability at 72 h, 15 µM [4]: 40%
DSF ΔTM (°C) ([5]; 250 µM): 3.6 ± 0.2 °C
cell viability ([6]; 15 μM, 72 h, HUH-7): complete viability loss
concentration inducing viability loss ([6]; 72 h, HUH-7): ≥ 3.75 mM
p53-Y220C-dependent cell viability reduction ([6]; 72 h): p53-Y220C-dependent cell viability reduction was observed; also recorded: Y220C-mutant-specific viability reduction
viability at 7.5 µM ([6]; Homo sapiens, Huh-7, 72 h, read-out: cell viability): 58%

Cn1cc(-c2ccccc2)c(-n2cccc2)n1 [PK7088]
effect in Y220C cancer cell lines [7]: induced a mutant-specific increase in the amount of correctly folded protein and upregulation of p53 target genes p21 and NOXA

CCn1c2ccc(CNC)cc2c2ccc(Br)cc21 [PK9284]
affinity increase compared with PK083 [8]: ca. tenfold
Kd [8, 10]: 14.2 ± 2 µM
DSF ΔTM (°C) [5]: 3.0 ± 0.1 °C

CCOc1ccc2c3cc(CNC)ccc3n(CC)c2c1 [PK9295]
Kd [8]: 62 ± 6.5 µM

CCn1c2ccc(CNC)cc2c2ccc(-c3ccoc3)cc21 [PK9321]
Kd [8, 10]: 5.6 ± 1.1 µM

CCn1c2ccc(CNC)cc2c2ccc(-c3cc(C)cs3)cc21 [PK9328]
Kd [8, 10]: 1.7 ± 0.2 µM
preferential viability reduction in p53-Y220C cells [1]: preferential viability reduction in p53-Y220C cells
slowing of initial rate of Y220C aggregation relative to PK9318 [3]: by a factor of two
viability at 72 h, 7.5 µM [4]: > 50%
cell viability ([6]; 7.5 μM, 72 h, HUH-7): complete viability loss
concentration inducing viability loss ([6]; 72 h, HUH-7): ≥ 3.75 mM
p53-Y220C-dependent cell viability reduction ([6]; 72 h): p53-Y220C-dependent cell viability reduction was observed
p53-Y220C-dependent cell viability reduction ([6]; 72 h, listed as PK3328): Y220C-mutant-specific viability reduction

CCn1c2ccc(CNC)cc2c2ccc(-c3ccco3)cc21 [PK9320]
Kd [8, 10]: 4 µM
preferential viability reduction in p53-Y220C cells [1]: preferential viability reduction in p53-Y220C cells
DSF ΔTM (°C) ([5]; 250 µM): 3.7 ± 0.0 °C

CCn1c2ccc(CNC)cc2c2ccc(-c3ccc(C)s3)cc21 [PK9327]
slowing of initial rate of Y220C aggregation relative to PK9318 [3]: by a factor of two

CCn1c2ccc(CNC)cc2c2ccc(-c3cc(C)c(C)s3)cc21 [PK9329]
effect on viability [9]: did not have a significant effect on the viability
effect on viability ([6]; 0.6 to 15 μM, 72 h, HUH-7): did not have a significant effect on the viability
p53-Y220C-dependent cell viability reduction ([6]; 72 h): did not show any p53-Y220C-dependent viability reduction
